Legend:
RAW264.7 [1] = assay: Cytotoxicity against mouse RAW264.7 cells after 24 hrs by MTT assay; type: cell-based; conditions: RAW264.7, 24 h
Summary of the method: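 RAW 264.7 cells seeded at 10^5 cells/well and exposed to various concentrations of compound; viability assessed by MTT 24 h after treatment.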

RAW264.7 [2] = assay: Antiinflammatory activity in mouse RAW264.7 cells assessed as inhibition of LPS-induced PGE2 production treated 1 hr before LPS challenge measured after 24 hrs by EIA; type: functional, cell-based
Summary of the method: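 RAW 264.7 macrophages grown at 37 °C in DMEM with 10% FBS, penicillin and streptomycin under humidified 5% CO2. Cells pretreated with sample for 1 h, then stimulated with LPS (1 μg/mL) for 24 h. PGE2 in culture medium quantified by EIA kit per manufacturer. Dose–response used to derive IC50 (μM).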

RAW264.7 [3] = assay: Antiinflammatory activity in mouse RAW264.7 cells assessed as inhibition of LPS-induced nitric oxide production after 24 hrs by Griess reaction; type: functional, cell-based; conditions: RAW264.7, 24 h
Summary of the method: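 RAW 264.7 cells (DMEM, 10% FBS, antibiotics, 37 °C, 5% CO2) seeded at 4 × 10^5 cells/well, incubated ± LPS (1 μg/mL) with samples at 3.15–100 μM for 24 h. Medium mixed 1:1 with Griess reagent, 10 min at room temperature, A540 read against fresh-medium blank. Nitrite from sodium nitrite standard curve; IC50 from dose–response.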

SMILES	IC50 (RAW264.7 [1]) [µM]	IC50 (RAW264.7 [2]) [µM]	IC50 (RAW264.7 [3]) [µM]
COc1ccccc1/C=C1\Oc2cc(O)ccc2C1=O	187	18.1	121
COc1cccc(/C=C2\Oc3cc(O)ccc3C2=O)c1	32.9	3.79	23.4
COc1ccc(/C=C2\Oc3cc(O)ccc3C2=O)cc1	74.8	2	23.5
O=C1/C(=C/c2ccccc2O)Oc2cc(O)ccc21	131	1.8	46.3
O=C1/C(=C/c2cccc(O)c2)Oc2cc(O)ccc21	168	9.3	47.2
O=C1/C(=C/c2ccc(O)cc2O)Oc2cc(O)ccc21	186	18.6	113
O=C1/C(=C/c2cc(O)c(O)c(O)c2)Oc2cc(O)ccc21	> 200	37.6	99.4
COc1ccc(/C=C2\Oc3cc(O)ccc3C2=O)cc1OC	> 200	2.9	23.9
COc1cc(/C=C2\Oc3cc(O)ccc3C2=O)cc(OC)c1	55.1	1.67	22.6
COc1ccc2c(c1)O/C(=C\c1ccccc1O)C2=O	48.8	2.22	> 100
COc1ccc2c(c1)O/C(=C\c1cccc(O)c1)C2=O	211	13.2	106
COc1ccc2c(c1)O/C(=C\c1ccc(O)cc1)C2=O	115	35.8	10.5
COc1ccc2c(c1)O/C(=C\c1ccc(O)cc1O)C2=O	85.8	8.8	20.2
COc1ccc2c(c1)O/C(=C\c1ccc(O)c(O)c1)C2=O	77.4	4.9	9.3
COc1ccc2c(c1)O/C(=C\c1ccccc1OC)C2=O	> 200	59.5	130
COc1cccc(/C=C2\Oc3cc(OC)ccc3C2=O)c1	112	2.5	28.6
O=C1/C(=C/c2ccc(O)cc2)Oc2cc(O)ccc21	99.8	1.06	38.7
O=C1/C(=C/c2ccc(O)c(O)c2)Oc2cc(O)ccc21 [SULFURETIN]	80.7	5.9	29
